Legend:
HeLa cells = experiment: Resazurin cell viability assay, HeLa; assay type: cell-based, human
Outline: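 HeLa cells are kept in DMEM with 5% FCS, penicillin/streptomycin, at 37 °C and 5% CO2. Cells are seeded in triplicate at 4 × 10^3 per well one day ahead, then exposed 48 h to increasing concentrations diluted in medium from 10 mg mL−1 DMSO stocks. Medium is then replaced with resazurin (0.2 mg mL−1 final) for 4 h at 37 °C, and resorufin fluorescence is read at ex 540/em 590 nm.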

B. subtilis 168 [1] = experiment: Cell wall integrity assay; assay type: cell-based, Bacillus subtilis; conditions: 8 μg mL^–1 (2× MIC), nisin 0.75 μg mL^–1; 15 minutes
[2] = test system: B. subtilis 1981 GFP-MinD; experiment: GFP-MinD delocalization assay; assay type: cell-based, Bacillus subtilis; conditions: 8 μg mL^–1 (2× MIC), nisin 0.75 μg mL^–1; 15 minutes
B. subtilis 168 [3] = experiment: BacLight membrane disruption assay; assay type: cell-based, Bacillus subtilis; conditions: 8 μg mL^–1 (2× MIC), nisin 0.75 μg mL^–1; 15 minutes
Outline: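 B. subtilis 168 is grown in Belitzky minimal medium to early log phase and exposed for 15 min; untreated aliquot serves as control. Cells are stained 15 min with a 1:1 SYTO 9/propidium iodide mix (1 μL per mL cells), washed twice in 100 mM Tris/1 mM EDTA pH 7.5, then examined by fluorescence microscopy. Red or orange cells in the overlay indicate permeabilized membranes.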

| Molecule | IC50 HeLa (HeLa cells; 48 h) | IC50 (HeLa cells; read-out: IC50 HeLa, 48 h) | cell wall integrity after acetic acid/methanol fixation (B. subtilis 168 [1]) | GFP-MinD localization (membrane depolarization) [2] | membrane permeabilization, BacLight staining (B. subtilis 168 [3]) |
| --- | --- | --- | --- | --- | --- |
| N.N.[Cl][Pt][Cl] [Cisplatin] | 3.5 ± 0.9 μg mL^–1 | 11.5 ± 2.9 µM | – | – | – |
| nisin (ITSISLCTPGCKTGALMGCNMKTATCHCSIHVSK; not fully specified; Lantibiotic nisin-A; UniProt P13068 24-57, looked up) | – | – | membrane extrusions | MinD delocalization | red fluorescencing cells |

Reference: publication PMC5433042 (Chemical Science, 2014)
